# High-throughput results (PubChem)
# Shown are actives, neighbours in structure and some others; about 1.4% of the full set was active somewhere.
# STK33 inh = inhibitors of purified STK33 kinase, primary screen, biochemical, ADP-Glo luminescence, homogeneous, cell-free. AID 2661, 2010. inhibition, % at 10 µM. 320,000 compounds, 0.073% hits. MBP phosphorylation. Serine/threonine-protein kinase 33 (Homo sapiens), Q9BYT3;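 active = inhibition at or above 25%, using the most active replicate where run in duplicate; inactive = inhibition below 25%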
# GSK3A inh = blockers of GSK3A enzyme activity – biochemical, luminescence, cell-free homogeneous, HTS, primary screen; inhibition, % at 10 µM; 320,000 compounds, 0.1% hits; GSK-3 alpha kinase, ADP-Glo luminescence, 60 min; AID 2650, 2010;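 active = more than half of replicates show inhibition above 20%; inconclusive = some but at most half of replicates above 20% inhibition; inactive = no replicate shows inhibition above 20%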;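 note: GST-tagged GSK-3 alpha with peptide substrate and 25 µM ATP; 0% = DMSO neutral wells and 100% = GW8510 positive control wells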
# GSK3beta inhib = human GSK3beta kinase inhibitors, primary screen, biochemical, cell-free homogeneous, HTS; 300,000 compounds, 0.038% hits; Glycogen synthase kinase-3 beta (Homo sapiens), P49841; GST-GSK3beta kinase, ADP-Glo luminescence, 60 min; stronger effect = lower value; activity score (negative = inhibition), % at 10 µM;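 active = more than half of replicate wells score below -50%, meaning over 50% inhibition versus plate controls; inconclusive = some replicates but at most half score below -50%; inactive = no replicate scores below -50%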;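 note: 0% = median DMSO wells and -100% = median GW8510 positive control wells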
# Target sequence (P49841 whole entry, looked up): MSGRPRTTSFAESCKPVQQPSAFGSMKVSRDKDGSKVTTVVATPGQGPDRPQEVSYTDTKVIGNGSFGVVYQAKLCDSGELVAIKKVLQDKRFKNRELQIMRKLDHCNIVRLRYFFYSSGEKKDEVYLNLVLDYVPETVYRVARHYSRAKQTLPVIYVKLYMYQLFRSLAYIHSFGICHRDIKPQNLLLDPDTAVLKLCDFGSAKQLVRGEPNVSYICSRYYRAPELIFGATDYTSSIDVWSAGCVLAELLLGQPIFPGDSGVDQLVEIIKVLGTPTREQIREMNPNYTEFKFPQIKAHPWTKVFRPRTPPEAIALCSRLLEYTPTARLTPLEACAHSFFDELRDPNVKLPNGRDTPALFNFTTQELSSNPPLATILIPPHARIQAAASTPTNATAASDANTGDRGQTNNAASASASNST
#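 Test system: GST-tagged human GSK3beta kinase, cell-free; evaluation: activity score scaled between in-plate DMSO and GW8510 controls; measured by: ADP-Glo luminescence; incubation: 60 min reaction, RT; benchmarks: DMSO and 20 µM GW8510; reagent: peptide substrate plus 25 µM ATP (final); medium: Tris/MgCl2 kinase buffer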
# INS-1E GSIS act = GLuc luminescence reporter in INS-1E cells, primary screen for activators of glucose-dependent secretion of insulin | INS-1E GLuc reporter insulin secretion, 2-3 h | activation, % at 16.6 µM | 370,000 compounds, 0.61% hits | AID 743287, 2014;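 active = lowest replicate activation of at least 40%, so every replicate reaches that level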;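 note: 0% = median of neutral control wells and 100% = median of IBMX positive control wells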
# Env fusion inh = inhibitors of HIV-1 Env-driven cell-cell fusion, primary screen, HeLa-JRFL effector, CEM21 target cells, luciferase | inhibition, % at 12.3 µM | 360,000 compounds, 1.1% hits | AID 651610, 2012;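 active = mean replicate inhibition score of at least 50 and every replicate individually at or above 50; inconclusive = only one of the two criteria met; inactive = mean below 50 and not all replicates reaching 50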;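 note: 0% = plate neutral controls and 100% = maraviroc near 300 nM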
# CDK5 p35 inh = inhibitors of human CDK5/p35 kinase, primary screen, biochemical, single concentration. Recombinant CDK5/p35, ADP-Glo luminescence, 60 min. 330,000 compounds, 0.01% hits. Cyclin-dependent kinase 5 (Homo sapiens) + Cyclin-dependent kinase 5 activator 1 (Homo …. inhibition, % at 10 µM;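 active = highest replicate inhibition of at least 50% and at least 75% of replicates reaching 50%; inconclusive = only one of the two criteria met; inactive = both criteria failed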;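 note: plate controls were DMSO neutral control for no effect and GW8510 at 10 µM for full effect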
# Starred values were filed as active, the others as inactive; ? = inconclusive; nt = not tested or not shown; [ ] = remark or other dose.
SMILES,STK33 inh,GSK3A inh,GSK3beta inhib,INS-1E GSIS act,Env fusion inh,CDK5 p35 inh
O=C(CC(F)(F)F)N1C[C@@H]2[C@H](c3ccccc31)[C@@H](CO)N2CC1CCCCC1,nt,nt,nt,-2.2,nt,nt
O=C(O)C1(P(=O)(c2ccccc2)c2ccccc2)CCCC1,-0.8,1.8,3.0,nt,-25.3,-1.1
O=C(C[C@H]1C[C@@H]2c3cc(NC(=O)C4CCOCC4)ccc3O[C@@H]2[C@H](CO)O1)NCc1ccccc1,nt,nt,nt,3.4,83.3*[16.7 µM],nt
O=C1C(=O)c2cccnc2-c2ncccc21,nt,nt,nt,29.3,59.8*,nt
COC(=O)C1=C(C)N(Cc2ccccc2)C(=S)N[C@H]1c1ccc(Br)cc1,0.8,-2.9,nt,-7.8,66.7*,-0.8
CC1(C)Cc2c(c(-c3ccco3)nc3n[nH]c(N)c23)CO1,1.3,13.2,-1.0,56.0*,nt,1.3
O=C(Nc1cccc(S(=O)(=O)N2CCCCCC2)c1)c1cncc(Br)c1,-0.6,-0.6,nt,nt,55.7*,-2.3
C[C@@H]1CN([C@H](C)CO)C(=O)c2cc(NC(=O)CCCN(C)C)ccc2O[C@@H](C)CCCCO[C@@H]1CN(C)Cc1ccccc1,nt,nt,nt,25.8,10.5[16.7 µM],nt
C[C@H]1CN([C@@H](C)CO)C(=O)c2cc(NC(=O)Nc3ccc4c(c3)OCO4)ccc2O[C@H]1CN(C)S(=O)(=O)c1ccc(Cl)cc1,nt,nt,nt,-18.1,64.9*[16.7 µM],nt
O=[N+]([O-])c1cccc(Oc2ncccc2[N+](=O)[O-])c1,nt,nt,nt,77.6*,nt,-2.5
Cc1ccc(S(=O)(=O)Nc2cccc3c2O[C@H](CN(C)C(=O)Nc2ccc(F)cc2)[C@@H](C)CN([C@@H](C)CO)C3=O)cc1,nt,nt,nt,-9.0,41.6[16.7 µM],nt
COc1nc(-c2ccc(C)cc2)ccc1-c1noc(-c2cccnc2)n1,-0.9,-1.0,2.9,nt,-115.9,1.9
CC1CCN(S(=O)(=O)c2ccc(NC(=O)Cc3ccc(S(=O)(=O)N4CCOCC4)s3)cc2)CC1,-0.6,0.4,0.7,-28.4,60.7*,-0.9
COc1ccc2[nH]c(=O)c(CN(Cc3ccco3)Cc3nnnn3Cc3ccccc3)cc2c1,1.1,7.5,0.8,nt,nt,-0.4
COc1ccc2nc(C(C)O)[nH]c2c1 (configuration not stated),-0.9,-3.1,1.0,nt,-90.6,-0.4
CCC(=O)OCCNc1cc(SCCC(=O)OC)c2nonc2c1[N+](=O)[O-],-1.6,4.4,-0.2,-20.9,14.4,-0.2
CO[C@H]1CN(C)C(=O)c2ccc(NS(=O)(=O)c3ccc(-c4ccccc4)cc3)cc2OC[C@@H](C)NC[C@@H]1C,nt,nt,nt,-8.8,nt,nt
O=C(NCc1cccnc1)Nc1ccc(Br)cc1Cl,-0.9,1.3,-3.1,16.8,56.0*,-1.1
CCn1c(Cc2ccccc2)n[nH]c1=S,-1.1,-1.7,-3.4,nt,-5.9,0.0
C[C@@H]1CN([C@H](C)CO)C(=O)Cc2cc(NC(=O)CCCCCC(=O)Nc3ccccc3N)ccc2O[C@H]1CN(C)S(=O)(=O)c1cccs1,nt,nt,nt,-2.3,3.4[16.7 µM],nt
CN(C)c1ccnc2c[cH-]cc12.[Fe].c1ccc(-[c-]2[c-](-c3ccccc3)[c-](-c3ccccc3)[c-](-c3ccccc3)[c-]2-c2ccccc2)cc1 (configuration not stated),0.7,-0.2,2.1,nt,57.4*,-1.0
O=C(NCC[C@H]1CC[C@@H](NC(=O)C2CC2)[C@H](CO)O1)c1cnccn1,nt,nt,nt,2.6,-6.8[16.7 µM],nt
CN(Cc1ccccc1)c1ncnc(N)c1[N+](=O)[O-],3.1,25.2,-3.5,44.2*,?,1.9
COc1cccc(-n2c(=O)c3ccccc3n(CC(=O)NCC3CCCO3)c2=O)c1 (configuration not stated),-0.7,-0.3,0.6,75.5*,2.0,0.3
Cc1cc(Cl)ccc1Oc1nc(-c2ccccc2)ncc1S(C)(=O)=O,-0.6,8.5,-1.1,149.7*,nt,-0.1
SMILES,STK33 inh,GSK3A inh,GSK3beta inhib,INS-1E GSIS act,Env fusion inh,CDK5 p35 inh
CN(C)CCNc1ncnc2c1sc1nc(-c3ccccc3)c3c(c12)CCCC3,2.9,7.1,-8.0,193.5*,2.1,-1.9
O=C(C[C@H]1C[C@@H]2c3cc(NC(=O)C4CCC4)ccc3O[C@@H]2[C@H](CO)O1)NCc1ccc2c(c1)OCO2,nt,nt,nt,-6.5,-19.2[16.7 µM],nt
CC(=O)Oc1ccccc1Cn1c(C)c(C(=O)NCc2ccc(Cl)c(Cl)c2)sc1=O,nt,nt,nt,-34.9,-4.8,nt
O=C(NCC(F)(F)F)[C@@H]1c2ccccc2C(=O)N(CC23CC4CC(CC(C4)C2)C3)[C@H]1c1ccc(CO)cc1,nt,nt,nt,nt,74.2*[16.7 µM],nt
CCOc1cc(C2C(C#N)=C(N)SC(N)=C2C#N)ccc1OCCN1CCOCC1,3.1,5.1,0.4,81.5*,34.3,1.1
C/C(=N/NC(=O)C1CC1(c1ccccc1)c1ccccc1)c1cccs1 (configuration not stated),-0.3,-2.2,2.5,-0.2,57.5*,1.4
Cc1cc(N2CCN(C(c3ccccc3)c3ccccc3)CC2)n2ncnc2n1,-0.6,0.5,-0.6,-12.8,-32.2,-0.5
CCCN(C)C[C@H]1OCCCC[C@@H](C)Oc2ccc(NS(=O)(=O)c3ccc(F)cc3)cc2C(=O)N([C@@H](C)CO)C[C@H]1C,nt,nt,nt,1.6,-17.7[16.7 µM],nt
CCN(CC)c1ccc(/C=N/N2C(C)CCCC2C)c(O)c1 (configuration not stated),-0.1,-2.5,2.8,4.1,73.4*,-0.2
C[C@@H]1CN([C@@H](C)CO)C(=O)c2cc(NC(=O)Nc3ccc4c(c3)OCO4)ccc2O[C@@H](C)CCCCO[C@H]1CN(C)Cc1ccc(C(=O)O)cc1,nt,nt,nt,6.4,-7.9[16.7 µM],nt
COc1ccc(C#Cc2cnc3c(c2)C(=O)N([C@@H](C)CO)C[C@H](C)[C@H](CN(C)C(=O)CC2CC2)O3)cc1,nt,nt,nt,-6.3,nt,nt
COc1ccc(OCC(=O)Nc2ccccc2O)cc1,0.0,-1.7,-1.9,nt,nt,-0.8
O=[N+]([O-])c1cc(S(=O)(=O)N2CCCC2)ccc1N/N=C/c1cccs1,0.4,1.4,0.2,47.9*,11.8,0.6
COC(=O)c1ccccc1NC(=O)Nc1cc(C)ccn1,-2.1,nt,3.6,-0.1,-22.5,-0.6
CCOc1ccc(CCNC(=O)COc2cc(=O)n(C)c3ccccc23)cc1OCC,-0.3,1.8,-2.3,52.4*,11.4,-0.1
